This note sets out measurements from ChEMBL document CHEMBL1144251, “IKCa-channel blockers. Part 2: discovery of cyclohexadienes” (Bioorg Med Chem Lett, 2005).

Molecules are shown by their SMILES. pIC50: −log10 of the molar value.

This experiment in a line: Inhibitory concentration against rat Calcium-activated potassium channel (IKca). In a few lines: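 IC50 taken as the mean of at least two separate experiments, each run in triplicate.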
What is called pIC50 is −log10 of the IC50, conventionally taken in molar units. With `COC(=O)C1=C(C)CC(C)=C(C(=O)OC)C1c1ccc(Cl)c(C(F)(F)F)c1`, the pIC50 was 8.82.

With `COC(=O)C1=C(C)CC(C)=C(C(=O)OC)C1C1CCCCC1`, the pIC50 is less than 6.00.

As for `COC(=O)C1=C(C)CC(C)=C(C(=O)OC)C1c1cccnc1`, the pIC50 is less than 6.00.

In the case of `COC(=O)C1=C(C)CC(C)=C(C(=O)OC)C1c1cc(Cl)cc(Cl)c1`, the negative logarithm of the IC50 (pIC50) is 7.00.

For `COC(=O)C1=C(C)CC(C)=C(C(=O)O)C1c1ccc(Cl)c(C(F)(F)F)c1` (stereo not given), the pIC50 is less than 6.00.

Regarding `CCO/C(O)=C1/C(=O)CC2=C(C(=O)OC2)C1c1ccc(Cl)c(C(F)(F)F)c1` (stereo not given), the pIC50 was 7.40.

For `CNC1=C(C(=O)OC)C(c2ccc([N+](=O)[O-])cc2)C(C(=O)OC)=C(C)C1` (stereo not given), the pIC50 was 7.70.

For `CNC1=C(C(=O)OC)C(c2ccc(C(F)(F)F)cc2)C(C(=O)OC)=C(C)C1` (stereo not given), the pIC50 is 6.70.

For `CCO/C(O)=C1/C(=O)CC2=C(C(=O)OC2)C1c1ccccc1Cl` (stereo not given), the pIC50 was 6.70.

As to `CNC1=C(C(=O)OC)C(c2cccc([N+](=O)[O-])c2)C2=C(COC2=O)C1` (stereo not given), the negative logarithm of the IC50 (pIC50) was 6.70.

With `CNC1=C(C(=O)OC)C(c2cccc([N+](=O)[O-])c2)C(C(=O)OC)=C(C)C1` (stereo not given), the pIC50 is 7.60.

As to `COC(=O)C1=C(C)CC2=C(C(=O)OC2)C1c1ccc(Cl)c(C(F)(F)F)c1` (stereo not given), the pIC50 is 8.10.

Turning to `COC(=O)C1=C(C)CC(C)=C(C(=O)OC(C)(C)C)C1c1ccc(Cl)c(C(F)(F)F)c1` (stereo not given), the pIC50 was less than 6.00.

Turning to `CNC1=C(C(=O)OC)C(c2cccc(Cl)c2Cl)C2=C(COC2=O)C1` (stereo not given), the pIC50 was 6.40.

For `COC(=O)C1=C(C)CC(C)=C(C(N)=O)C1c1ccc(Cl)c(C(F)(F)F)c1` (stereo not given), the pIC50 was 7.52.
